Data taken from ChEMBL document CHEMBL1122461, “Antiviral compounds. 1. Structure-activity relationship of some antiviral enediones derived from aldehydo sugars” (1983).

Key:
[1] = tested on: Human alphaherpesvirus 1; experiment: Antiviral activity against HSV-1 (Herpes simplex virus); assay type: functional
Summary of the method: (§1)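 Disk-diffusion gradient assay. BSC1 (M199) or Vero (RPMI) monolayers with 10% inactivated calf serum are infected to give confluent plaques. They are overlaid with Eagle's/1% agar/5% calf serum. A 5-mm paper disk soaked in compound (5 mg/mL in DMSO) is placed centrally, then 3–4 days at 37 °C, fix and stain. Diameter of the destroyed central zone = toxicity. Plaque-free diameter minus toxic diameter = antiviral activity.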

[2] = tested on: Semliki Forest virus; experiment: Antiviral activity against forest virus; assay type: functional; summary of the method: as §1
[3] = tested on: Vaccinia virus; experiment: Antiviral activity against Vaccinia virus; assay type: functional, Orthopoxvirus vaccinia; set-up: unit not given here; summary of the method: as §1
[4] = tested on: Vero; experiment: Cytotoxicity against BSCL and Vero cells; assay type: functional, Chlorocebus sabaeus; summary of the method: as §1
[5] = tested on: BSC-1; experiment: Inhibition of cellular DNA synthesis in BSCL cells at the dose of 0.8 ug/mL.; assay type: functional, Cercopithecidae; settings: Chlorocebus aethiops
Summary of the method: (§2)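 HSV-1-infected BSC1 cells labelled with [3H]thymidine (2 μCi/mL) from 3 h post-infection and harvested at 22 h. Lysed with 1% SDS and 0.3 mg/mL Pronase for 5 h at 37 °C. DNA banded on CsCl gradient (pH 8.0, 35000 rpm, 20 °C, 48 h). TCA-precipitable radioactivity in viral and cellular DNA peaks is summed and expressed as % of infected untreated culture.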

[6] = tested on: Human alphaherpesvirus 1; experiment: Growth inhibition against HSV-1 virus in BSCL cells at the dose of 0.8 ug/mL and 22h time of treatment.; assay type: functional; settings: Human alphaherpesvirus 1, BSCL
Summary of the method: (§3)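 HSV-1 grown 22 h in BSC1 cells in the presence of compound after infection at 1 pfu/cell (1 h, 37 °C, wash, medium with 2% calf serum). Virus yield is titred by plaque assay on agar overlay: 4 days at 37 °C, crystal violet stain, plaque count. Reported as % inhibition of virus growth.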

[7] = tested on: Human alphaherpesvirus 1; experiment: Inhibition of viral DNA synthesis in HSV-1 virus at the dose of 0.8 ug/mL.; assay type: functional; summary of the method: as §2
[8] = tested on: BSC-1; experiment: Inhibition of cellular DNA synthesis in BSCL cells at the dose of 1.4 ug/mL.; assay type: functional, Cercopithecidae; settings: Chlorocebus aethiops; summary of the method: as §2
[9] = tested on: Human alphaherpesvirus 1; experiment: Inhibition of viral DNA synthesis in HSV-1 virus at the dose of 1.4 ug/mL.; assay type: functional; summary of the method: as §2
[10] = tested on: Human alphaherpesvirus 1; experiment: Growth inhibition against HSV-1 virus in BSCL cells at the dose of 1.4 ug/mL and 22h time of treatment.; assay type: functional; settings: Human alphaherpesvirus 1, BSCL; summary of the method: as §3
[11] = tested on: BSC-1; experiment: Inhibition of cellular DNA synthesis in BSCL cells at the dose of 17.0 ug/mL.; assay type: functional, Cercopithecidae; settings: Chlorocebus aethiops; summary of the method: as §2
[12] = tested on: Human alphaherpesvirus 1; experiment: Growth inhibition against HSV-1 virus in BSCL cells at the dose of 17.0 ug/mL and 22h time of treatment.; assay type: functional; settings: Human alphaherpesvirus 1, BSCL; summary of the method: as §3
[13] = tested on: Human alphaherpesvirus 1; experiment: Inhibition of viral DNA synthesis in HSV-1 virus at the dose of 17.0 ug/mL.; assay type: functional; summary of the method: as §2

Structure (SMILES)	Antiviral activity [1]	Antiviral activity [2]	Antiviral activity [3]	Cytotoxicity [4]	other results
CC(=O)/C(=C\[C@@H]1O[C@H](c2ccccc2)O[C@@H]2CO[C@@H](c3ccccc3)O[C@@H]12)C(=O)c1ccccc1	12 mm	0 mm	8	14 mm	
O=c1[nH]c(=O)n([C@H]2C[C@H](O)[C@@H](CO)O2)cc1I [IDOXURIDINE]					inhibition at 0.8 µg/mL [5]: 21.5%; inhibition at 0.8 µg/mL [6]: 71.3%; inhibition at 0.8 µg/mL [7]: 31.1%
CC(=O)OCC(OC(C)=O)C(OC(C)=O)C(C=C(C(C)=O)C(C)=O)OC(C)=O (stereo unspecified)	11 mm	0 mm	0	13 mm	
CC(=O)OCC(OC(C)=O)C(OC(C)=O)C(OC(C)=O)C(C=C(C(C)=O)C(C)=O)OC(C)=O (stereo unspecified)	1 mm	0 mm	3	8 mm	
Nc1ccn([C@@H]2O[C@H](CO)[C@@H](O)[C@@H]2O)c(=O)n1 [CYTARABINE]					inhibition at 1.4 µg/mL [8]: 38.3%; inhibition at 1.4 µg/mL [9]: 0%; inhibition at 1.4 µg/mL [10]: 93.6%
CC(=O)C(=C[C@@H]1O[C@H](c2ccccc2)O[C@@H]2CO[C@@H](c3ccccc3)O[C@@H]12)C(C)=O	11 mm	0 mm	5	10 mm	inhibition at 17 µg/mL [11]: 80.7%; inhibition at 17 µg/mL [12]: 95.5%; inhibition at 17 µg/mL [13]: 50.9%
CC(=O)OC(C=C(C(C)=O)C(C)=O)C(OC(=O)c1ccccc1)C(COC(=O)c1ccccc1)OC(C)=O (stereo unspecified)	4 mm	4 mm	6	2 mm	
O=C[C@@H]1O[C@H](c2ccccc2)O[C@@H]2CO[C@@H](c3ccccc3)O[C@@H]12	8 mm	6 mm	12	8 mm	
O=C1OCC/C1=C\[C@@H]1O[C@H](c2ccccc2)O[C@@H]2CO[C@@H](c3ccccc3)O[C@@H]12	0 mm	0 mm	14	3 mm	
CC(=O)/C(=C\[C@@H]1O[C@H](c2ccccc2)O[C@H](CC(=O)Oc2ccccc2)[C@H]1C(=O)Oc1ccccc1)C(=O)Nc1ccccc1	2 mm	0 mm	9	4 mm	
